Data reported in ChEMBL document CHEMBL1149866, “Cytotoxic diterpenoids from Euphorbia helioscopia” (J Nat Prod, 2008).

Columns and labels:
MDA-MB-231 = test: Cytotoxicity against human MDA-MB-231 cells by MTT method; assay type: functional, cell-based
Method in brief: (§1)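 HeLa (human cervical carcinoma) and MDA-MB-231 (breast tumor) cells; MTT viability read-out run per a previously published protocol; IC50 determined; adriamycin as positive control.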

HeLa = test: Cytotoxicity against human HeLa cells by MTT method; assay type: functional, cell-based; method in brief: as §1

Row | Compound | IC50 (MDA-MB-231) | IC50 (HeLa)
1 | CC(=O)O[C@@H]1C[C@@H](OC(C)=O)C(C)(C)[C@H](O)[C@H]2O[C@@]3(C[C@H](C)[C@H](OC(=O)c4ccccc4)[C@@H]3/C=C/1C)[C@@H](OC(C)=O)[C@H]2C | > 10 µM | > 10 µM
2 | CC(=O)O[C@@H]1[C@H](C)/C=C/C(C)(C)C(=O)C[C@@H](OC(=O)c2ccccc2)/C(CO)=C/[C@H]2[C@@H](OC(=O)c3ccccc3)[C@H](C)C[C@]12OC(C)=O | > 10 µM | > 10 µM
3 | CC(=O)O[C@H]1[C@@H](C)/C=C/C(C)(C)[C@H](O)C[C@@H](O)/C(C)=C/[C@H]2[C@@H](OC(=O)c3ccccc3)[C@@H](C)C[C@@]21O | > 10 µM | > 10 µM
4 | CC(=O)O[C@@H]1[C@H]2O[C@@]3(C[C@H](C)[C@H](OC(=O)c4ccccc4)[C@@H]3/C=C(\C)[C@H](OC(C)=O)C[C@@H](OC(C)=O)C1(C)C)[C@@H](OC(C)=O)[C@H]2C | > 10 µM | > 10 µM
5 | CC(=O)O[C@@H]1C[C@@H](OC(C)=O)C(C)(C)/C=C/[C@H](C)[C@H](OC(C)=O)[C@@]2(O)C[C@H](C)[C@H](OC(=O)c3ccccc3)[C@@H]2/C=C/1CO | > 10 µM | > 10 µM
6 | CC(=O)O[C@@H]1C[C@@H](O)C(C)(C)/C=C/[C@H](C)[C@H](OC(C)=O)[C@@]2(O)C[C@H](C)[C@H](OC(=O)c3ccccc3)[C@@H]2/C=C/1C [EUPHORNIN B] | > 10 µM | > 10 µM
7 | CC(=O)O[C@@H]1C[C@@H](OC(C)=O)C(C)(C)/C=C/[C@H](C)[C@H](OC(C)=O)[C@@]2(O)C[C@H](C)[C@H](OC(=O)c3ccccc3)[C@@H]2/C=C/1C [EUPHORNIN] | 13.4 µM | 3.1 µM
8 | CC(=O)O[C@@H]1[C@H](C)/C=C/C(C)(C)C(=O)C[C@@H](OC(=O)c2ccccc2)/C(C)=C/[C@H]2[C@@H](OC(=O)c3ccccc3)[C@H](C)C[C@]12OC(C)=O [EUPHOSCOPIN C] | > 10 µM | > 10 µM
9 | CC1=C2C=C3CC[C@@H]4C(C)(C)[C@H](O)CC[C@@]4(C)[C@@H]3C[C@H]2OC1=O [HELIOSCOPINOLIDE A] | 2.1 µM | 0.11 µM
